Where only a bound is given, the exact number is not on record here.

This note sets out measurements from ChEMBL document CHEMBL4616606, “New compounds for a good old class: Synthesis of two Β-lactam bearing cephalosporins and their evaluation with a multidisciplinary approach” (Bioorg Med Chem, 2020).

Data set [1] has as its system Staphylococcus aureus. As to the kind of experiment: Antimicrobial activity against Staphylococcus aureus by CLSI method. The format is functional. To be noted: for MIC50 / MIC: Staphylococcus aureus; for MIC: read-out: MIC100.
Data set [2] deals with Bacillus subtilis. As to the kind of experiment: Antimicrobial activity against Bacillus subtilis by CLSI method. It is filed as functional. The following applies: for MIC50 / MIC: Bacillus subtilis; for MIC: read-out: MIC100.
Data set [3] deals with Escherichia coli. As to the kind of experiment: Antimicrobial activity against Escherichia coli JM107 by CLSI method. It is filed as functional. The following applies: for MIC50 / MIC: Escherichia coli, JM107; for MIC: read-out: MIC100.
The subject of data set [4] is Salmonella typhimurium. Briefly: Antimicrobial activity against Salmonella enterica LT2 ATCC 700720 by CLSI method. The format is functional, Salmonella enterica subsp. enterica serovar Typhimurium. The following applies: for MIC50 / MIC: Salmonella enterica, LT2 ATCC 700720; for MIC: read-out: MIC100.
The subject of data set [5] is MRC5. As to the kind of experiment: Cytotoxicity against human MRC5 cells assessed as reduction in cell viability at 0.5 to 25 ug/ml after 24 hrs by MTT assay. It is filed as cell-based. The following applies: mrc5, 24 h. In a few lines:
(§1)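 MTT colorimetric viability test; human embryonic lung MRC5 cells or human lung cancer Calu-1 cells exposed 24 h to compound over 0.5–50 µg/ml; DMSO vehicle up to 0.4% v/v. Two or three independent experiments, each in triplicate, reported as mean ± SD.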
For orientation: Tetrazolium assays rely on reduction of a dye to a coloured formazan, in cell work by metabolically active cells.

The subject of data set [6] is MRC5. Briefly: Cytotoxicity against human MRC5 cells assessed as reduction in cell viability at 25 ug/ml after 24 hrs by MTT assay. The format is cell-based. The following applies: mrc5, 24 h. In a few lines: as §1
The test system of data set [7] is Calu-1. Briefly: Cytotoxicity against human Calu1 cells assessed as reduction in cell viability at 50 ug/ml after 24 hrs by MTT assay. The following applies: calu-1, 24 h. It is filed as cell-based. In a few lines: as §1

One may read the MIC50 as an inhibitory concentration at the 50% level, which refers to growth in some studies and to a panel of isolates in others. For `COc1ccc(N2C(=O)C(CC(=O)N[C@@H]3C(=O)N4C(C(=O)[O-])=C(COC(C)=O)CS[C@H]34)C2c2ccccc2)cc1.[Na+]` (mixture of isomers), the MLD is over 1.5 µg/mL in data set [1], “>=128 ug ml-1” in data set [2], over 256 µg/mL in data set [3] and over 256 µg/mL in data set [4]. In addition, the MIC50 in data set [1] is under 0.25 µg/mL; in data set [2], under 0.25 µg/mL; in data set [3], over 256 µg/mL; in data set [4] it was over 256 µg/mL. The MIC in data set [1] was 1.5 µg/mL; in data set [2], 0.75 µg/mL; in data set [3] it was over 256 µg/mL; in data set [4] it was over 256 µg/mL. Besides, in data set [5], the Activity entry was “Non-Toxic”.

Turning to `CC(=O)OCC1=C(C(=O)[O-])N2C(=O)[C@@H](NC(=O)CCCCCCCC3C(=O)N(c4ccccc4)C3c3ccccc3)[C@H]2SC1.[Na+]` (mixture of isomers), the MLD entry in data set [1] is “>=1 ug ml-1”; in data set [2], over 16 µg/mL; in data set [3], over 256 µg/mL; in data set [4], over 256 µg/mL. The MIC50 is under 0.25 µg/mL in data set [1], under 0.25 µg/mL in data set [2], over 256 µg/mL in data set [3] and over 256 µg/mL in data set [4]. The MIC in data set [1] was 1 µg/mL; in data set [2], 0.75 µg/mL; in data set [3], over 256 µg/mL; in data set [4], over 256 µg/mL.

Take `COc1ccc(N2C(=O)C(CC(=O)N[C@@H]3C(=O)N4C(C(=O)[O-])=C(COC(C)=O)CS[C@H]34)C2c2ccc([N+](=O)[O-])cc2)cc1.[Na+]` (mixture of isomers): the MLD was over 32 µg/mL in data set [1], over 256 µg/mL in data set [2], over 256 µg/mL in data set [3] and over 256 µg/mL in data set [4]. Also, the MIC50 is 4 to 8 µg/mL in data set [1], 8 µg/mL in data set [2], over 256 µg/mL in data set [3] and over 256 µg/mL in data set [4]. The MIC in data set [1] was 32 µg/mL; in data set [2], 32 µg/mL; in data set [3] it was over 256 µg/mL; in data set [4], over 256 µg/mL. Besides, the Activity result in data set [5] is recorded as “Non-Toxic”.

Regarding `COc1ccc(N2C(=O)C(CC(=O)N[C@@H]3C(=O)N4C(C(=O)[O-])=C(COC(C)=O)CS[C@H]34)C2c2ccc(Cl)cc2)cc1.[Na+]` (mixture of isomers), the MLD is over 32 µg/mL in data set [1], over 256 µg/mL in data set [2], over 256 µg/mL in data set [3] and over 256 µg/mL in data set [4]. The MIC50 in data set [1] was 4 to 8 µg/mL; in data set [2], under 4 µg/mL; in data set [3] it was over 256 µg/mL; in data set [4], over 256 µg/mL. For the same compound, the MIC in data set [1] is 32 µg/mL; in data set [2], 32 µg/mL; in data set [3], over 256 µg/mL; in data set [4] it was over 256 µg/mL. Moreover, the Activity entry in data set [5] was “Non-Toxic”.

`CC(=O)OCC1=C(C(=O)[O-])N2C(=O)[C@@H](NC(=O)CC3C(=O)N(c4ccccc4)C3c3ccccc3)[C@H]2SC1.[Na+]` (mixture of isomers): the MLD in data set [1] is over 3 µg/mL; in data set [2], over 2.5 µg/mL; in data set [3], over 256 µg/mL; in data set [4], over 256 µg/mL. Also, the MIC50 is 0.75 µg/mL in data set [1], under 0.25 µg/mL in data set [2], over 256 µg/mL in data set [3] and over 256 µg/mL in data set [4]. In addition, the MIC in data set [1] was 2.5 µg/mL; in data set [2], 2.5 µg/mL; in data set [3], over 256 µg/mL; in data set [4] it was over 256 µg/mL.

For the compound `CC(=O)OCC1=C(C(=O)[O-])N2C(=O)[C@@H](NC(=O)CCC3C(=O)N(c4ccc(C)c(C)c4)C3c3ccccc3)[C@H]2SC1.[Na+]` (mixture of isomers), the MLD is over 16 µg/mL in data set [1], 64 µg/mL in data set [2], over 256 µg/mL in data set [3] and over 256 µg/mL in data set [4]. Besides, the MIC50 in data set [1] is 1 µg/mL; in data set [2], at most 1 µg/mL; in data set [3], over 256 µg/mL; in data set [4], over 256 µg/mL. Besides, the MIC was 4 to 6 µg/mL in data set [1], 2 µg/mL in data set [2], over 256 µg/mL in data set [3] and over 256 µg/mL in data set [4]. Moreover, the Activity entry in data set [5] is “Non-Toxic”.

Regarding `COc1ccc(N2C(=O)C(CCCCCC(=O)N[C@@H]3C(=O)N4C(C(=O)[O-])=C(COC(C)=O)CS[C@H]34)C2c2ccccc2)cc1.[Na+]` (mixture of isomers), the MLD entry in data set [1] is “>=1.75 - 2 ug ml-1”; in data set [2] it was “>=0.75 ug ml-1”; in data set [3], over 256 µg/mL; in data set [4] it was over 256 µg/mL. Moreover, the MIC50 in data set [1] is 0.75 µg/mL; in data set [2], under 0.12 µg/mL; in data set [3], over 256 µg/mL; in data set [4], over 256 µg/mL. Besides, the MIC in data set [1] is 1.75 µg/mL; in data set [2], 0.25 to 0.35 µg/mL; in data set [3], over 256 µg/mL; in data set [4] it was over 256 µg/mL. In data set [5], the Activity entry was “Non-Toxic”.

On to `CC(=O)OCC1=C(C(=O)[O-])N2C(=O)[C@@H](NC(=O)CC3C(=O)N(c4ccc(C)c(C)c4)C3c3ccccc3)[C@H]2SC1.[Na+]` (mixture of isomers), for which the MLD is over 16 µg/mL in data set [1], “>=3.5 ug ml-1” in data set [2], over 256 µg/mL in data set [3] and over 256 µg/mL in data set [4]. For the same compound, the MIC50 in data set [1] was over 1 µg/mL; in data set [2] it was under 0.25 µg/mL; in data set [3], over 256 µg/mL; in data set [4] it was over 256 µg/mL. The MIC in data set [1] is 4 to 8 µg/mL; in data set [2], 3.5 µg/mL; in data set [3] it was over 256 µg/mL; in data set [4], over 256 µg/mL. Moreover, in data set [6], the Activity was determined as 20%.

Turning to `CO/N=C(\C(=O)N[C@@H]1C(=O)N2C(C(=O)O)=C(CSc3nc(=O)c(=O)[nH]n3C)CS[C@H]12)c1csc(N)n1.[Na+]`, the MLD in data set [1] is over 7 µg/mL; in data set [2], “>=1 ug ml-1”; in data set [3] it was over 1 µg/mL; in data set [4], “>=2 ug ml-1”. Moreover, the MIC50 in data set [1] was 2 to 4 µg/mL; in data set [2], under 0.25 µg/mL; in data set [3], under 0.25 µg/mL; in data set [4], under 0.25 µg/mL. For the same compound, the MIC was found to be 5.5 µg/mL in data set [1], 0.75 µg/mL in data set [2], 0.25 µg/mL in data set [3] and 0.25 µg/mL in data set [4].

On to `CC(=O)OCC1=C(C(=O)[O-])N2C(=O)[C@@H](NC(=O)CCCCCC3C(=O)N(c4ccccc4)C3c3ccccc3)[C@H]2SC1.[Na+]` (mixture of isomers), for which the MLD in data set [1] is over 4 µg/mL; in data set [2], over 32 µg/mL; in data set [3], over 256 µg/mL; in data set [4], over 256 µg/mL. Further, the MIC50 in data set [1] was 1.5 to 2 µg/mL; in data set [2], under 0.25 µg/mL; in data set [3], over 256 µg/mL; in data set [4], over 256 µg/mL. The MIC in data set [1] was 3.5 to 4 µg/mL; in data set [2], 0.5 µg/mL; in data set [3], over 256 µg/mL; in data set [4] it was over 256 µg/mL. Moreover, the Activity entry in data set [5] is on record as “Non-Toxic”; in data set [7], “Toxic”.

Consider `CC(=O)OCC1=C(C(=O)[O-])N2C(=O)[C@@H](NC(=O)CCC3C(=O)N(c4ccccc4)C3c3ccccc3)[C@H]2SC1.[Na+]` (mixture of isomers), for which the MLD entry in data set [1] is “>=3 ug ml-1”; in data set [2] it was over 32 µg/mL; in data set [3], over 256 µg/mL; in data set [4], over 256 µg/mL. The MIC50 in data set [1] was 0.25 to 0.5 µg/mL; in data set [2], under 0.25 µg/mL; in data set [3], over 256 µg/mL; in data set [4], over 256 µg/mL. The MIC in data set [1] is 2.5 µg/mL; in data set [2], 1 µg/mL; in data set [3] it was over 256 µg/mL; in data set [4] it was over 256 µg/mL. In addition, the Activity result in data set [5] was “Non-Toxic”; in data set [7], “Toxic”.

For `COc1ccc(N2C(=O)C(CCCCCCCC(=O)N[C@@H]3C(=O)N4C(C(=O)[O-])=C(COC(C)=O)CS[C@H]34)C2c2ccccc2)cc1.[Na+]` (mixture of isomers), the MLD in data set [1] was 0.25 µg/mL; in data set [2], “>=2 - 4 ug ml-1”; in data set [3], over 256 µg/mL; in data set [4] it was over 256 µg/mL. The MIC50 in data set [1] was over 0.12 µg/mL; in data set [2] it was under 0.12 µg/mL; in data set [3] it was over 256 µg/mL; in data set [4], over 256 µg/mL. Further, the MIC is under 0.25 µg/mL in data set [1], 0.25 µg/mL in data set [2], over 256 µg/mL in data set [3] and over 256 µg/mL in data set [4]. Moreover, the Activity in data set [6] was 20%.
